From ChEMBL document CHEMBL1921744, “Lipophosphonoxins: new modular molecular structures with significant antibacterial properties” (J Med Chem, 2011)
≈ marks a conversion by molar mass, not a printed value. Each block holds one molecule with its values, some of them ahead of it. Calls of active or inactive are those of the source. The rule behind the calls is not given here.

How the values were obtained:
Enterococcus faecium [1] = experiment: Antibacterial activity against vancomycin-resistant Enterococcus faecium VanA419/ana after 24 to 48 hrs by microdilution method; type: functional
How it was run: (§1)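 Broth microdilution MIC on clinical isolates from Teaching Hospital Olomouc, stored at −80 °C. Compounds were serially diluted in brain heart infusion broth over 200–1.56 μg/mL (sometimes extended to 0.78 μg/mL), with an inoculum of 10⁵⁻⁶ CFU/ml per well. Plates were incubated at 37 °C and read at 24/48 h. MIC was taken as the lowest concentration inhibiting growth.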

[2] = tested on: Staphylococcus epidermidis; experiment: Antibacterial activity against methicillin-resistant Staphylococcus epidermidis 8700/B after 24 to 48 hrs by microdilution method; type: functional; how it was run: as §1
[3] = Cytotoxicity against human Erythroid progenitor cells assessed as cell viability after 48 hrs by CellTiter-blue assay; type: cell-based
How it was run: (§2)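 Normal human erythroid progenitor cells, expanded from umbilical cord blood, plated at 25000 cells/well immediately before compound addition (added as a 5× predilution in culture medium). Viability by CellTiter-Blue fluorescence 48 h after addition, normalized to untreated cells set as 100%.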

[4] = Cytotoxicity against human Erythroid progenitor cells assessed as maximum safe concentration after 48 hrs by CellTiter-blue assay; type: cell-based; conditions: read-out: Activity; how it was run: as §2
[5] = Induction of apoptosis in human Erythroid progenitor cells assessed as caspase 3/7 activation after 4 hrs by Caspase-Glo 3/7 assay
How it was run: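 Cord-blood-derived human erythroid progenitor cells plated at 25000 cells/well and exposed to compound prediluted in medium. Caspase 3/7 activation read by Caspase-Glo 3/7 luminescence 4 h after addition, normalized to untreated control cells set as 100%.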

Escherichia coli [6] = experiment: Antibacterial activity against Escherichia coli after 24 to 48 hrs by microdilution method; type: functional
How it was run: (§3)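 Incubation 24/48 h at 37 °C. MIC read as the lowest concentration inhibiting growth. MBC determined by transferring 10 μL from wells onto blood agar, taken as the lowest concentration with no visible growth.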

Pseudomonas aeruginosa = experiment: Antibacterial activity against Pseudomonas aeruginosa after 24 to 48 hrs by microdilution method; type: functional; how it was run: as §3
Enterococcus faecalis [7] = experiment: Antibacterial activity against Enterococcus faecalis CCM 4224 after 24 to 48 hrs by microdilution method; type: functional; how it was run: as §3
Staphylococcus aureus [8] = experiment: Antibacterial activity against Staphylococcus aureus CCM 4223 after 24 to 48 hrs by microdilution method; type: functional; how it was run: as §3
Bacillus subtilis [9] = experiment: Antibacterial activity against Bacillus subtilis after 24 to 48 hrs by microdilution method; type: functional; how it was run: as §3
Streptococcus agalactiae = experiment: Antibacterial activity against Streptococcus agalactiae after 24 to 48 hrs by microdilution method; type: functional; how it was run: as §3
Bacillus subtilis [10] = experiment: Inhibition of Bacillus subtilis RNA polymerase using [alpha-32P]-UTP at 1 mM pretreated for 5 mins measured after 15 mins by electrophoresis analysis
How it was run: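 Reconstituted B. subtilis RNAP σA holoenzyme (6 nM) with supercoiled pLK7 template carrying the rrnB P1 promoter (4 ng/μL). Nucleotides: ATP/CTP/GTP 200 μM, UTP 10 μM plus 2 μM [α-³²P]-UTP. Compound at 1 mM; 5 min preincubation at 30 °C, started with RNAP, stopped after 15 min with formamide/EDTA.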

Staphylococcus aureus [11] = experiment: Antibacterial activity against methicillin-sensitive Staphylococcus aureus ATCC 29213; type: functional; how it was run: as §3
Staphylococcus aureus [12] = experiment: Antibacterial activity against methicillin-resistant Staphylococcus aureus SR3637; type: functional
Enterococcus faecalis [13] = experiment: Antibacterial activity against Enterococcus faecalis ATCC 29212; type: functional
Enterococcus faecalis [14] = experiment: Antibacterial activity against vancomycin-resistant Enterococcus faecalis SR7914; type: functional
Enterococcus faecium [15] = experiment: Antibacterial activity against Enterococcus faecium ATCC 19434; type: functional; how it was run: as §3
Enterococcus faecium [16] = experiment: Antibacterial activity against vancomycin-resistant Enterococcus faecium SR7917; type: functional
Escherichia coli [17] = experiment: Antibacterial activity against permeabilized Escherichia coli DH5[alpha] assessed as cell killing at 10 uM; type: functional
How it was run: (§4)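 Competent (permeabilized) E. coli DH5α cells were mixed with 5 ng pUC18 (ampR) and serially diluted compound or buffer only. Steps: 30 min on ice, heat shock at 42 °C for 90 s, 5 min on ice, then LB without antibiotic for 1 h at 37 °C with shaking. Plated on LB agarose with ampicillin 100 μg/mL overnight at 37 °C. Colonies counted against the no-compound control.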

Escherichia coli [18] = experiment: Antibacterial activity against permeabilized Escherichia coli DH5[alpha] assessed as log reduction of colony forming unit at 10 uM; type: functional, organism-based; how it was run: as §4
Staphylococcus aureus [19] = experiment: Antibacterial activity against methicillin-resistant Staphylococcus aureus 4591 after 24 to 48 hrs by microdilution method; type: functional; how it was run: as §1
[20] = tested on: Staphylococcus haemolyticus; experiment: Antibacterial activity against fluoroquinolone-resistant Staphylococcus haemolyticus 16568 after 24 to 48 hrs by microdilution method; type: functional; how it was run: as §1

Compound: CCCCCCCCCCCCCCCCOP(=O)(CCN1C[C@H](O)C[C@H]1CO)OC[C@H]1O[C@@H](n2ccc(=O)[nH]c2=O)[C@H](O)[C@@H]1O (some centres not stated)
MIC (Enterococcus faecium [1]): 6.25 µg/mL (≈ 9.25 µM) | MIC [2]: 6.25 µg/mL (≈ 9.25 µM) | IC50 [3]: 116 µg/mL (≈ 172 µM) | MNTC at 48 h [4]: 62.5 µg/mL | Activity [5]: Non-toxic | MIC (Escherichia coli [6]): > 200 µg/mL | MIC (Pseudomonas aeruginosa): > 200 µg/mL | MIC (Enterococcus faecalis [7]): 6.25 µg/mL (≈ 9.25 µM) | MIC (Staphylococcus aureus [8]): 100 µg/mL (≈ 148 µM) | MIC (Bacillus subtilis [9]): 3.13 µg/mL (≈ 4.63 µM) | MIC (Streptococcus agalactiae): 3.13 µg/mL (≈ 4.63 µM)

inhibition (Bacillus subtilis [10]): inactive | MIC (Escherichia coli [6]): > 200 µg/mL | MIC (Pseudomonas aeruginosa): > 200 µg/mL | MIC (Streptococcus agalactiae): 12.5 µg/mL (≈ 16.7 µM)
Compound: CCCCCCCCCCCCCCCCOCCCOP(=O)(CCN1C[C@@H](O)[C@@H](O)[C@@H](O)C1)OC[C@H]1O[C@@H](n2ccc(=O)[nH]c2=O)[C@H](O)[C@@H]1O (some centres not stated)
IC50 [3]: 149 µg/mL (≈ 199 µM) | MNTC at 48 h [4]: 62.5 µg/mL | Activity [5]: Non-toxic

Compound: CCCCCCCCCCCCCCCCOP(=O)(CCN1C[C@@H](O)[C@H](O)C1)OC[C@H]1O[C@@H](n2ccc(=O)[nH]c2=O)[C@H](O)[C@@H]1O (stereo in doubt; 12i-P1) [listing 1 of 2 here]
Activity [5]: Toxic

MIC (Escherichia coli [6]): > 200 µg/mL | MIC (Pseudomonas aeruginosa): > 200 µg/mL
Compound: CC(C)(C)C(=O)SCCOP(=O)(CCN1C[C@@H](O)[C@H](O)C1)OC[C@H]1O[C@@H](n2ccc(=O)[nH]c2=O)[C@H](O)[C@@H]1O (some centres not stated)
IC50 [3]: > 1000 µg/mL | MNTC at 48 h [4]: > 1000 µg/mL | Activity [5]: Non-toxic

Compound: CCCCCCCCCCCCCCC[C@@H](NC[C@@H](NC(=O)N[C@H](C(=O)O)C(C)C)[C@@H]1CCNC(=N)N1)C(=O)NCCCN[C@H](C(=O)O)[C@H](O[C@@H]1O[C@H](CN)[C@@H](O)[C@H]1O)[C@H]1O[C@@H](n2ccc(=O)[nH]c2=O)[C@H](O)[C@@H]1O
MIC (Staphylococcus aureus [11]): 2 µg/mL (≈ 1.89 µM) | MIC (Staphylococcus aureus [12]): 4 µg/mL (≈ 3.79 µM) | MIC (Enterococcus faecalis [13]): 2 µg/mL (≈ 1.89 µM) | MIC (Enterococcus faecalis [14]): 4 µg/mL (≈ 3.79 µM) | MIC (Enterococcus faecium [15]): 0.5 µg/mL (≈ 0.473 µM) | MIC (Enterococcus faecium [16]): 0.25 µg/mL (≈ 0.237 µM)

Compound: CC(C)C[C@@H](NC[C@@H](NC(=O)N[C@H](C(=O)O)C(C)C)[C@@H]1CCNC(=N)N1)C(=O)NCCCN[C@H](C(=O)O)[C@H](O[C@@H]1O[C@H](CN)[C@@H](O)[C@H]1O)[C@H]1O[C@@H](n2ccc(=O)[nH]c2=O)[C@H](O)[C@@H]1O
MIC (Staphylococcus aureus [11]): > 64 µg/mL | MIC (Staphylococcus aureus [12]): > 64 µg/mL | MIC (Enterococcus faecalis [13]): > 64 µg/mL | MIC (Enterococcus faecalis [14]): > 64 µg/mL | MIC (Enterococcus faecium [15]): > 64 µg/mL | MIC (Enterococcus faecium [16]): > 64 µg/mL

Compound: CCCCCCCCCCCCCCCCOP(=O)(CCN1C[C@@H](O)[C@H](O)C1)OC[C@H]1O[C@@H](n2ccc(=O)[nH]c2=O)[C@H](O)[C@@H]1O (stereo in doubt; 12i-P1) [listing 2 of 2 here]
Activity (Enterococcus faecalis [7]): Active | Activity (Staphylococcus aureus [8]): Active | Activity (Bacillus subtilis [9]): Active | Activity (Streptococcus agalactiae): Active

Compound: CCCCCCCCCCCCCCCCOCCCOP(=O)(CCN1C[C@@H](O)[C@H](O)C1)OC[C@H]1O[C@@H](n2ccc(=O)[nH]c2=O)[C@H](O)[C@@H]1O (some centres not stated)
Activity (Escherichia coli [17]): 90% | MIC (Enterococcus faecium [1]): 6.25 µg/mL (≈ 8.68 µM) | MIC [2]: 3.13 µg/mL (≈ 4.35 µM) | IC50 [3]: 91 µg/mL (≈ 126 µM) | MNTC at 48 h [4]: 62.5 µg/mL | Activity [5]: Non-toxic | inhibition (Bacillus subtilis [10]): inactive | MIC (Escherichia coli [6]): > 200 µg/mL | MIC (Pseudomonas aeruginosa): > 200 µg/mL | Activity (Escherichia coli [18]): Active | MIC (Enterococcus faecalis [7]): 12.5 µg/mL (≈ 17.4 µM) | MIC (Bacillus subtilis [9]): 6.25 µg/mL (≈ 8.68 µM) | MIC (Streptococcus agalactiae): 3.13 µg/mL (≈ 4.35 µM)

Compound: CCCCCCCCCCCCCCCCOP(=O)(CCN1C[C@@H](O)[C@H](O)C1)OC[C@H]1O[C@@H](n2ccc(=O)[nH]c2=O)[C@H](O)[C@@H]1O (mixture of isomers)
Activity (Escherichia coli [17]): 90% | MIC (Staphylococcus aureus [19]): 12.5 µg/mL | MIC [20]: 12.5 µg/mL | MIC (Enterococcus faecium [1]): 3.13 µg/mL | MIC [2]: 3.13 µg/mL | IC50 [3]: 56 µg/mL | MNTC at 48 h [4]: 31.2 µg/mL | Activity [5]: Non-toxic | MIC (Escherichia coli [6]): > 200 µg/mL | MIC (Pseudomonas aeruginosa): > 200 µg/mL | MIC (Enterococcus faecalis [7]): 6.25 µg/mL | MIC (Staphylococcus aureus [8]): 6.25 µg/mL | MIC (Bacillus subtilis [9]): 3.13 µg/mL | MIC (Streptococcus agalactiae): 1.56 µg/mL

MIC (Escherichia coli [6]): > 200 µg/mL | MIC (Pseudomonas aeruginosa): > 200 µg/mL
Compound: CCOP(=O)(CCN1C[C@@H](O)[C@H](O)C1)OC[C@H]1O[C@@H](n2ccc(=O)[nH]c2=O)[C@H](O)[C@@H]1O (some centres not stated)
Activity [5]: Non-toxic

MIC (Bacillus subtilis [9]): 2 µg/mL (≈ 4.5 µM) | MIC (Streptococcus agalactiae): 1 µg/mL (≈ 2.25 µM)
Compound: CN(C)[C@@H]1C(O)=C(C(N)=O)C(=O)[C@@]2(O)C(O)=C3C(=O)c4c(O)cccc4[C@@](C)(O)[C@H]3C[C@@H]12 [TETRACYCLINE]
